What is called Kd is the constant that tells how readily two partners part at equilibrium. The low end stands for tighter binding, the high end for weaker binding.

The target of one experiment is T1, Tsg101 UEV domain (Homo sapiens, UniProt Q99816).
T1 sequence (Q99816 2-145 limits assumed): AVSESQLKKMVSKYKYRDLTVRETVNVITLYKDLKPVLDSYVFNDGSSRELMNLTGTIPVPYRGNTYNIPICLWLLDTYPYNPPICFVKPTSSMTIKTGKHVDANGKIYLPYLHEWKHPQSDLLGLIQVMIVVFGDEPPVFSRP
Kind of experiment: BIAcore biosensor binding of Tsg101 UEV to immobilized GST–peptide fusions. Conditions: relative to HIV-1 PTAP peptide. An outline of the steps: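 Purified recombinant Tsg101 UEV domain was flowed over immobilized GST fusions of 10-amino-acid peptides spanning the central P(S/T)AP motifs of HIV-1 NL4–3 Gag, Tsg101 and Hrs. A mutant Gag PTAP peptide served as negative control. Binding was recorded at a range of UEV concentrations, and binding isotherms were plotted against concentration.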
(In general: SPR reads the build-up and loss of mass on a sensor chip optically.)

The target in experiment [1] is GST fusion of a 10-amino acid peptide spanning the PSAP motif of human Hrs (human). The experiment is described as follows: SPR.
The target in experiment [2] is GST fusion of a 10-amino acid peptide spanning the PTAP motif of HIV-1 NL4-3 Gag (HIV-1 NL4-3). Kind of experiment: SPR.
For experiment [3], the target named is GST fusion of a 10-amino acid peptide spanning the PTAP motif of human Tsg101 (human). The experiment is described as follows: SPR.
In experiment [4] the target is T2, Tsg101–Gal4p binding domain fusion, full-length wild-type Tsg101 (human, UniProt Q99816 1-390).
T2 sequence (looked up): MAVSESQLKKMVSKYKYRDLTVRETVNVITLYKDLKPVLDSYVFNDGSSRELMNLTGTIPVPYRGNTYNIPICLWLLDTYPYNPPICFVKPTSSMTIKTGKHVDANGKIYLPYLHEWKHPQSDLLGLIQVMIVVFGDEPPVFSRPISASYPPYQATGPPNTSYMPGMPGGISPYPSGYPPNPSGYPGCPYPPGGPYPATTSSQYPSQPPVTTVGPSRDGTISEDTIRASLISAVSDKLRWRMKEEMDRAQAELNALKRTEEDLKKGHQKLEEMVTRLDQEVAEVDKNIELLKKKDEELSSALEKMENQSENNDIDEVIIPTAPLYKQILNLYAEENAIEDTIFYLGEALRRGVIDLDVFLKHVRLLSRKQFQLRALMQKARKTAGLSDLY
Kind of experiment: two-hybrid.

For SPTPSAPVPL [Hrs SPTPSAPVPL], the “binding affinity weaker than Tsg101 UEV binding to the HIV-1 PTAP peptide” value at Tsg101 UEV domain is listed as “sevenfold”. In the case of “Tsg101 UEV domain (NH2-terminal ubiquitin E2 variant domain of Tsg101) (from UniProt Q99816 2-145) (domain or fragment)”, the fold weaker binding affinity than for the HIV-1 PTAP peptide in experiment [1] came out at 7 fold; in experiment [3], 4 fold. This molecule showed a Kd in experiment [2] of 21 µM. For the molecule VIIPTAPLYK [Tsg101 VIIPTAPLYK], on Tsg101 UEV domain, the “binding affinity weaker than Tsg101 UEV binding to the HIV-1 PTAP peptide” value is given as “fourfold”.

B1: Hrs^ΔPSAP, Gal4p activation domain fusion (alanine substitution of the Hrs 348PSAP351 sequence) (natural protein, human, UniProt O14964 1-777, looked up)
chain: MGRGSGTFERLLDKATSQLLLETDWESILQICDLIRQGDTQAKYAVNSIKKKVNDKNPHVALYALEVMESVVKNCGQTVHDEVANKQTMEELKDLLKRQVEVNVRNKILYLIQAWAHAFRNEPKYKVVQDTYQIMKVEGHVFPEFKESDAMFAAERAPDWVDAEECHRCRVQFGVMTRKHHCRACGQIFCGKCSSKYSTIPKFGIEKEVRVCEPCYEQLNRKAEGKATSTTELPPEYLTSPLSQQSQLPPKRDETALQEEEELQLALALSQSEAEEKERLRQKSTYTSYPKAEPMPSASSAPPASSLYSSPVNSSAPLAEDIDPELARYLNRNYWEKKQEEARKSPTAAAAVPLTEPAAQPGEGHAAPTNVVENPLPETDSQPIPPSGGPFSEPQFHNGESEESHEQFLKALQNAVTTFVNRMKSNHMRGRSITNDSAVLSLFQSINGMHPQLLELLNQLDERRLYYEGLQDKLAQIRDARGALSALREEHREKLRRAAEEAERQRQIQLAQKLEIMRQKKQEYLEVQRQLAIQRLQEQEKERQMRLEQQKQTVQMRAQMPAFPLPYAQLQAMPAAGGVLYQPSGPASFPSTFSPAGSVEGSPMHGVYMSQPAPAAGPYPSMPSTAADPSMVSAYMYPAGATGAQAAPQAQAGPTASPAYSSYQPTPTAGYQNVASQAPQSLPAISQPPQSSTMGYMGSQSVSMGYQPYNMQNLMTTLPSQDASLPPQQPYIAGQQPMYQQMAPSGGPPQQQPPVAQQPQAQGPPAQGSEAQLISFD
As for B1, the “fold reduction of binding against wild-type Hrs” value in experiment [4] is roughly 2 fold.

Values taken from paper PMC2172688 (The Journal of Cell Biology, 2003).
